The results in this text go back to ChEMBL document CHEMBL1127816, “Synthesis and antiestrogenic activity of diaryl thioether derivatives” (1994).

Assay [1] addresses T1, Estrogen receptor (Rattus norvegicus) (UniProt P06211+Q62986). Put plainly: Relative binding affinity (RBA) on estrogen receptor was measured by in vitro using cytosol from the immature rat uterus. Type of assay: protein assay. The method in brief: (§1)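 Competitive displacement of [3H]estradiol from estrogen receptor. Incubation was 3 h at 25 °C. Nonspecific binding was defined with 1000 nM unlabeled estradiol. RBA = 100 × IC50(estradiol)/IC50(compound), with estradiol set at 100%.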

In assay [2] the target is T2, Estrogen receptor (Homo sapiens) (UniProt Q92731+P03372). The assay can be described thus: Ability to inhibit E2-induced proliferation of ZR-75-1 cells at a dose of 1 uM. Type of assay: functional, cell-based. The gist of the method: (§2)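 ZR-75-1 cells (passages 90-96, kept in phenol-red-free RPMI-1640 with 10 nM E2) were plated at 10 000 cells/dish in SD medium (5% dextran-charcoal FBS, insulin) and allowed to adhere for 3 days. They were then treated for 9 days at 37 °C with compound (1 uM, ethanol vehicle 0.1%) plus E2 0.1 nM, with medium changed every 2-3 days. Read-out was DNA content. % inhibition = 100 − [(D−B)/(C−A)]×100. Done in triplicate.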

Assay [3] addresses T2, Estrogen receptor (Homo sapiens). Put plainly: Ability to stimulate the basal cell proliferation of ZR-75-1 cells at a dose of 1 uM. In kind it is functional, cell-based. The gist of the method:
(§3)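 ZR-75-1 cells were plated at 10 000 cells/dish in phenol-red-free SD medium (5% dextran-charcoal FBS) and allowed to adhere for 3 days. Compound was added at 1 uM without E2 (controls received 0.1% ethanol). Cells were incubated for 9 days at 37 °C with medium renewed every 2-3 days. Basal proliferation was read as DNA content (ng/dish). Done in triplicate.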

Assay [4] in a line: Compound was tested for percent inhibition of the Estradiol (E2) induced cell proliferation. The arrangement: concentration or dose not given beside the values.
For assay [5], the target named is T1, Estrogen receptor (Rattus norvegicus). Put plainly: Relative binding affinity (RBA) on estrogen receptor was measured by in vitro using cytosol from the immature rat uterus; N means no binding observed. In kind it is protein assay. The method in brief: as §1
Assay [6] is described as follows: Antiestrogenic activity against Estradiol (E2) induced cell proliferation. Set-up: concentration or dose not given beside the values.
Assay [7] is described as follows: Percent inhibition of Estradiol (E2) induced cell proliferation. Set-up: scale not given: the % may be the effect or the level left.
Assay [8] has as its system ZR-75-1. Put plainly: (§4) Inhibition of E2-induced proliferation of ZR-75-1 cells at 1 uM. Type of assay: functional, Homo sapiens. The method in brief: as §2
The test system of assay [9] is ZR-75-1. The description is as §4. In kind it is functional, Homo sapiens. The method in brief: as §2
The source holds these as a separate data set.

Assay [10] has as its system ZR-75-1. Put plainly: Stimulation of basal cell proliferation of ZR-75-1 cells at 1 uM. Type of assay: functional, Homo sapiens. The gist of the method:
as §3

Activity calls are given as the source filed them. The rule behind the calls is not given here.

`CCCCN(C)C(=O)CCSC(Cc1ccc(O)cc1)c1ccc(O)cc1` (stereo not drawn) came in with an RBA in assay [1] of 0.01%. For the same molecule, the DNA content per dish (cell proliferation) ((ng of DNA) dish-1) in assay [2] is 2600. In addition, the Binding ((ng of DNA) dish-1) in [3] came out at 1890. In assay [4], this molecule displayed an Activity of 40%.
With `CCCCN(C)C(=O)CCCCCCCCCCCSC(Cc1ccc(OC)cc1)c1ccc(OC)cc1` (stereo not drawn), the DNA content per dish (cell proliferation) ((ng of DNA) dish-1) in assay [2] was 1350. In assay [5], the “relative binding affinity (RBA)” value was “inactive”. Also, in assay [3], the Binding ((ng of DNA) dish-1) turned out to be 800. In addition, the Activity in [6] came to 13%.
The like results for `CCCCN(C)C(=O)CCCCCCCCCCCSC(Cc1ccc(O)cc1)c1ccc(OC)cc1` (stereo not drawn) were, in that order, 1090, “inactive”, 807 and 55%.
As for `CCCCN(C)C(=O)CCSC(Cc1ccc(OCc2ccccc2)cc1)c1ccc(OC)cc1` (stereo not drawn), the DNA content per dish (cell proliferation) ((ng of DNA) dish-1) in [2] was 1020. For the same molecule, in [5], the “relative binding affinity (RBA)” value is “inactive”. Also, the Binding ((ng of DNA) dish-1) in assay [3] came to 789. In addition, the Activity in assay [6] was found to be 64%.
The like results for `CCCCN(C)C(=O)CCCCCCCCCCSC(Cc1ccc(O)cc1)c1ccc(OC)cc1` (stereo not drawn) were, in that order, 1320, “inactive”, 733 and 8%.
Consider `CCCCN(C)C(=O)CCCCCSC(Cc1ccc(O)cc1)c1ccc(O)cc1` (stereo not drawn), for which the RBA in assay [1] amounted to 0.01%. The DNA content per dish (cell proliferation) ((ng of DNA) dish-1) in assay [2] came to 2050. The molecule further displayed a Binding ((ng of DNA) dish-1) in assay [3] of 1440. In assay [7], this molecule showed an Activity of 49%.
On to `CCCCN(C)C(=O)CCCCCCCCCCSC(Cc1ccc(OCc2ccccc2)cc1)c1ccc(OC)cc1` (stereo not drawn), for which the DNA content per dish (cell proliferation) ((ng of DNA) dish-1) in assay [2] was found to be 1120. In assay [3], this molecule came in with a Binding ((ng of DNA) dish-1) of 749. The Activity in [6] came out at 42%.
The molecule `OCCCCCCCCCCCSC(Cc1ccc(O)cc1)c1ccc(O)cc1` (stereo not drawn) had an RBA in assay [1] of 0.02%. This molecule also registered a DNA content per dish (cell proliferation) ((ng of DNA) dish-1) in assay [2] of 2230. For the same molecule, the Binding ((ng of DNA) dish-1) in assay [3] came to 1540. Further, in [4], the Activity was 42%.
Take `CCCCN(C)C(=O)CCCCCCCSC(Cc1ccc(OC)cc1)c1ccc(OC)cc1` (stereo not drawn): the DNA content per dish (cell proliferation) ((ng of DNA) dish-1) in assay [2] was found to be 1150. In assay [5], the “relative binding affinity (RBA)” value is “inactive”. The molecule also had a Binding ((ng of DNA) dish-1) in assay [3] of 746. Further, the Activity in [6] came to 36%.
For `CCCCN(C)C(=O)CCSC(Cc1ccc(OC)cc1)c1ccc(OC)cc1` (stereo not drawn) the same measures were 1010, “inactive”, 741 and 57%.
Molecule `CCCCN(C)C(=O)CCCCCCCSC(Cc1ccc(O)cc1)c1ccc(O)cc1` (stereo not drawn) showed an RBA in [1] of 0.01%. Further, in assay [2], the DNA content per dish (cell proliferation) ((ng of DNA) dish-1) is 2070. In assay [3], this molecule returned a Binding ((ng of DNA) dish-1) of 1410. The Activity in [4] amounted to 44%.
In assay [1], `CCCCN(C)C(=O)CCSC(Cc1ccc(O)cc1)c1ccc(OC)cc1` (stereo not drawn) returned an RBA of 0.01%. In assay [2], this molecule gave a DNA content per dish (cell proliferation) ((ng of DNA) dish-1) of 902. Also, the Binding ((ng of DNA) dish-1) in assay [3] amounted to 684. In assay [6], this molecule returned an Activity of 66%.
In [2], `COc1ccc(C(Cc2ccc(OCc3ccccc3)cc2)SCCCCCCCCCCCO)cc1` (stereo not drawn) gave a DNA content per dish (cell proliferation) ((ng of DNA) dish-1) of 1100. The “relative binding affinity (RBA)” value in assay [5] was “inactive”. The same molecule showed a Binding ((ng of DNA) dish-1) in [3] of 725. In assay [6], this molecule registered an Activity of 41%.
For `CCCCN(C)C(=O)CCCCCCCSC(Cc1ccc(OCc2ccccc2)cc1)c1ccc(OC)cc1` (stereo not drawn) the same measures were 1070, “inactive”, 791 and 56%.
Regarding `CCCCN(C)C(=O)CCCCCCCCCCSC(Cc1ccc(O)cc1)c1ccc(O)cc1` (stereo not drawn), the RBA in assay [1] came to 0.01%. Moreover, the DNA content per dish (cell proliferation) ((ng of DNA) dish-1) in assay [2] was 1390. Besides, in assay [3], the Binding ((ng of DNA) dish-1) was 1150. The Activity in assay [4] came to 80%.
`COc1ccc(C(Cc2ccc(O)cc2)SCCCCCCCCCCCO)cc1` (stereo not drawn): in assay [1], the RBA turned out to be 0.02%. The DNA content per dish (cell proliferation) ((ng of DNA) dish-1) in assay [2] came to 1280. The molecule further yielded a Binding ((ng of DNA) dish-1) in assay [3] of 839. This molecule also showed an Activity in assay [4] of 31%.
As to `CCCCN(C)C(=O)CCCCCCCCCCC1Cc2cc(O)ccc2[C@H]2CC[C@]3(C)[C@@H](O)[C@H](Cl)C[C@H]3[C@H]12` (stereo partly drawn), the Binding was 662 (ng of DNA) dish-1 in the assay with ZR-75-1 [8], 1403 (ng of DNA) dish-1 in the assay with ZR-75-1 [9] and 679 (ng of DNA) dish-1 with ZR-75-1 [10]. This molecule also showed an RBA in assay [1] of 1.2%. The Activity in assay [6] amounted to 103%; in assay [4], 94%.
`CCCCN(C)C(=O)CCCCCCCSC(Cc1ccc(O)cc1)c1ccc(OC)cc1` (stereo not drawn) showed an RBA in assay [1] of 0.05%. For the same molecule, the DNA content per dish (cell proliferation) ((ng of DNA) dish-1) in assay [2] is 915. The molecule further came in with a Binding ((ng of DNA) dish-1) in [3] of 698. The same molecule had an Activity in [6] of 66%.
